Activity calls are given as the source filed them. The calls are words filed in the database; no cut-off is given here.

The values that follow come from ChEMBL document CHEMBL1148626, “Synthesis and biological evaluation of novel, peripherally selective chromanyl imidazolethione-based inhibitors of dopamine beta-hydroxylase” (2006).

For test [1], the target named is T1, Dopamine beta-hydroxylase (Homo sapiens) (UniProt P09172).
T1 sequence (whole entry): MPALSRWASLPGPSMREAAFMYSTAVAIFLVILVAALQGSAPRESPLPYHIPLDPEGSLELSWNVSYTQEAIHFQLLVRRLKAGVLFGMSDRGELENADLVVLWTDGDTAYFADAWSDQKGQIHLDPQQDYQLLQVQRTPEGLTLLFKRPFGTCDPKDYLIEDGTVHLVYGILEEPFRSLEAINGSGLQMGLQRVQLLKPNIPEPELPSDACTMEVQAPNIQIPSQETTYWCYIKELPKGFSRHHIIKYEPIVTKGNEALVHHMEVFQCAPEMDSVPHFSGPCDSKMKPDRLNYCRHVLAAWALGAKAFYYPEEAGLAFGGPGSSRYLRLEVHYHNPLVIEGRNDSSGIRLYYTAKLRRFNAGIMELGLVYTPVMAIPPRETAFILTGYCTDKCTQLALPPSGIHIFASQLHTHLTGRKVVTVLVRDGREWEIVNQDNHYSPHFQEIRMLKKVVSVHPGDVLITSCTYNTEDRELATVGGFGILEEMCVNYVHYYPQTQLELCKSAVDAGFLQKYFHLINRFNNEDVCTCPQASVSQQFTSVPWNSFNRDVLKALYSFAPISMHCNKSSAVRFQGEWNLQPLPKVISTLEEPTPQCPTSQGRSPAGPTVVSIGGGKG
As to the kind of experiment: Effect on DBH activity in presence of dopamine by measuring Noradrenaline level. It is filed as functional. Further details: concentration or dose not given beside the values. The method, boiled down:
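Inhibitor at 5 µM in 200 mM sodium acetate pH 5.0 containing N-ethylmaleimide, CuSO4, catalase, pargyline, fumarate and 20 mM ascorbate. Preincubated 20 min at 37 °C, then dopamine added as substrate and reacted 45 min at 37 °C. Stopped with perchloric acid and filtered. Noradrenaline formed quantified by HPLC-ECD (0.75 V). Residual activity given as % of control, mean ± SEM of three experiments.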

Test [2] deals with Mus musculus. As to the kind of experiment: Effect on recovery of noradrenaline levels in mice at 100 mg/kg after 24 hrs. The format is functional. A digest of the protocol:
(§1)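 Male NMRI mice housed 10 per cage on a 12 h light/dark cycle at 22 °C. Compound given at 100 mg/kg by oral gavage in water vehicle. Animals decapitated at set times postdose; heart tissue held in 0.2 M perchloric acid for 12 h at 4 °C in the dark, then filtered. NA measured by HPLC with electrochemical detection. Expressed as % of vehicle control, mean ± SEM, n=4 per group.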

Test [3] deals with Mus musculus. The experiment in a line: Time for maximum effect for noradrenaline tissue reduction at 100 mg/kg, po. The arrangement: dose 100 mg/kg. It is filed as functional, organism-based. The note with it: NMR1. A digest of the protocol: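 Mice given 100 mg/kg orally in water by gavage. Heart taken 6, 9, 18 and 24 h postdose and extracted in 0.2 M perchloric acid. Noradrenaline measured by HPLC with electrochemical detection, as % of control without inhibitor. Mean ± SEM, four animals per group. Time of maximum effect taken from the time course.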

The species named for test [4] is Rattus norvegicus. As to the kind of experiment: Decrease in noradrenaline tissue levels in rat brain parietal and frontal cortex. The format is functional, organism-based. The note with it: Wistar, Cerebral cortex. The method, boiled down: (§2)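 Male Wistar rats dosed orally by gavage at 100 mg/kg, with water as vehicle. Killed by decapitation 9 h postdose. Frontal and parietal cortex, left atrium and left ventricle taken, extracted in 0.2 M perchloric acid (12 h, 4 °C, dark) and filtered. Noradrenaline by HPLC-electrochemical detection, as % of control without inhibitor. Mean ± SEM, four animals per group.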

The species entered for test [5] is Mus musculus. The experiment in a line: Decrease in noradrenaline tissue levels in mouse brain parietal cortex after 9 hrs. The note with it: NMR1. It is filed as functional, organism-based. The method, boiled down:
(§3)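 Male NMRI mice given test compound or vehicle (water) orally by gavage at a range of doses. At 9 h postdose, decapitation. Tissue (left ventricle or brain parietal cortex) weighed, held in 0.2 M perchloric acid 12 h at 4 °C in the dark, then filtered by centrifugation. Noradrenaline measured by HPLC with electrochemical detection. Value given as % of vehicle control.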

For test [6], the species on record is Mus musculus. As to the kind of experiment: Effect on noradrenaline levels in mouse left ventricle after 9 hrs. It is filed as functional, organism-based. The note with it: NMR1, Heart left ventricle. A digest of the protocol:
as §3

For test [7], the system named is Mus musculus. As to the kind of experiment: Decrease in noradrenaline tissue levels in mice heart at 100 mg/kg, po after 18 hrs. The format is functional, organism-based. Further details: dose 100 mg/kg. The note with it: NMR1. A digest of the protocol: as §1
Test [8] has as its system Rattus norvegicus. As to the kind of experiment: Decrease in noradrenaline tissue levels in rat at 100 mg/kg, po after 9 hrs. The format is functional, organism-based. Further details: dose 100 mg/kg. The note with it: Wistar. The method, boiled down: as §2

`COc1cc(Cl)cc2c1OC[C@H](n1c(CCN)cnc1S)C2`: the Activity in test [1] amounted to 36.7%. Regarding `COc1cc(Cl)c2c(c1)C[C@@H](n1c(CCN)cnc1S)CO2`, the Activity in test [1] came out at 94%. The same measure, in the same setting: with `Oc1ccc2c(c1)C[C@@H](n1c(CCNCc3ccccc3)cnc1S)CO2` the figure was 4.5%; with `COc1cccc2c1OC[C@H](n1c(CCN)cnc1S)C2`, 6.9%. For the compound `CNCCc1cnc(S)n1[C@H]1COc2ccccc2C1`, the Activity in test [1] was 2.2%. On the same count and under the same terms, with `NCCc1cnc(S)n1[C@H]1COc2c(F)cccc2C1` the figure was 6.9%. Consider `Cl.NCCc1cnc(S)n1[C@H]1COc2c(F)cc(F)cc2C1`, for which the Activity in the test with Mus musculus [2] is 50%; in the test listed under Mus musculus [6], “Dose-dependent effect”; in test [1], 3.3%. In addition, in the test with Mus musculus [3], the Tmax is 9 h. Moreover, the result in the test filed under Rattus norvegicus [4] and in the test listed under Mus musculus [5] was inactive. Besides, the outcome in the test with Mus musculus [7] and in the test on Rattus norvegicus [8] was Active. Turning to `NCCc1cnc(S)n1[C@H]1CCc2c(F)cc(F)cc2C1`, the outcome with Mus musculus [7] was Active. The Activity in test [1] stood at 1.6%. `NCCc1cnc(S)n1[C@H]1COc2ccccc2C1`: the Activity in test [1] worked out at 3%.

Take `CNCCc1cnc(S)n1[C@H]1COc2ccc(O)cc2C1`: the Activity in test [1] worked out at 15.5%.

As to `NCCc1cnc(S)n1[C@H]1COc2c(cccc2[N+](=O)[O-])C1`, in test [1], the Activity is 53.2%. The same measure, in the same setting: with `NCCc1cnc(S)n1[C@@H]1COc2c(F)cc(F)cc2C1` the figure was 50.2%; with `NCCCc1cnc(S)n1[C@H]1CCc2c(F)cc(F)cc2C1`, 8.1%; with `NCCc1cnc(S)n1[C@H]1COc2ccc(O)cc2C1`, 0%.

With `NCCc1cnc(S)n1[C@H]1COc2ccc([N+](=O)[O-])cc2C1`, the Activity in test [1] came to 94.8%.

For `NCCc1cnc(S)n1C1CSc2ccc(O)cc2C1` (stereo unspecified), in test [1], the Activity was 27.3%. On the same count and under the same terms, with `COc1ccc2c(c1)C[C@@H](n1c(CCN)cnc1S)CO2` the figure was 54.5%; with `COc1ccc2c(c1)C[C@@H](n1c(CCNCc3ccccc3)cnc1S)CO2`, 66%. Turning to `NCCc1cnc(S)n1[C@H]1CCc2ccccc2C1`, the Activity in test [1] is 16.8%.

In the case of `Cl.NCc1c[nH]c(=S)n1[C@H]1CCc2c(F)cc(F)cc2C1` [NEPICASTAT HYDROCHLORIDE], the Activity with Mus musculus [2] is 50%; in the test filed under Mus musculus [5] it was “Dose-dependent effect”; in the test listed under Mus musculus [6] it was “Dose-dependent effect”; in test [1] it was 0%. For the same compound, in the test with Mus musculus [3], the Tmax came out at 9 h. Further, the result in the test listed under Rattus norvegicus [4], in the test with Mus musculus [7] and in the test on Rattus norvegicus [8] was Active. As to `NCCc1cnc(S)n1[C@H]1COc2cc(Cc3ccccc3)c(O)cc2C1`, the Activity in test [1] came to 86.1%. Still for that read-out and setting: with `NCCc1cnc(S)n1[C@H]1COc2ccc(F)cc2C1` the figure was 8%. The same measure, in the same setting: with `NCCc1cnc(S)n1[C@H]1COc2c(O)cccc2C1` the figure was 125%; with `NCc1cnc(S)n1[C@H]1COc2ccc(O)cc2C1`, 17.8%; with `NCCc1cnc(S)n1[C@H]1COc2cc(F)c(F)cc2C1`, 9.4%. On the same count and under the same terms, with `NCc1cnc(S)n1[C@H]1COc2ccccc2C1` the figure was 0%; with `COc1ccc2c(c1)CC(n1c(CCN)cnc1S)CS2` (stereo unspecified), 99.4%; with `CNCCc1c[nH]c(=S)n1[C@H]1COc2c(F)cc(F)cc2C1`, 2.6%.

For `NCCc1cnc(S)n1[C@H]1COc2c(cc(F)c(F)c2F)C1`, in test [1], the Activity was 8.2%.

As to `NCc1cnc(S)n1[C@H]1COc2c(F)cc(F)cc2C1`, in the test on Mus musculus [7], the outcome was Active. The Activity in test [1] was found to be 4.1%.
